# Measurements as given in ChEMBL document CHEMBL3576866, “Discovery of a Cyclic Boronic Acid β-Lactamase Inhibitor (RPX7009) with Utility vs Class A Serine Carbapenemases” (J Med Chem, 2015).
# Tests used:
# [1] = molecular target: T1, Beta-lactamase SHV-1 (Klebsiella pneumoniae) (UniProt P0AD64); experiment: Inhibition of Klebsiella pneumoniae KP1082 SHV-1 assessed as meropenem MIC at 4 ug/ml by broth microdilution method
# T1 sequence (whole entry): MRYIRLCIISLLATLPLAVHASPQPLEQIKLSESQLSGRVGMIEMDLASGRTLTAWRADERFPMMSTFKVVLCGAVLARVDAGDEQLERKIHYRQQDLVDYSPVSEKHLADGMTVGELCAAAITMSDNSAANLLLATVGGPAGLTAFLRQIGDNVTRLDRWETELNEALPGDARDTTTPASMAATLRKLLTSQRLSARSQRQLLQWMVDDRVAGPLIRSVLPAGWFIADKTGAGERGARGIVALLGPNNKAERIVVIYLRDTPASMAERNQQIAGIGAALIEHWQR
# How it was run: (§1)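 CLSI broth microdilution (M07-A9, 2012) MIC of the carbapenem against clinical serine carbapenemase-producing strain, tested alone and with the inhibitor held at a fixed 4 μg/mL.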
# [2] = system: Klebsiella pneumoniae; experiment: Inhibition of Klebsiella pneumoniae KP1008 KPC-2 assessed as biapenem MIC at 4 ug/ml by broth microdilution method; how it was run: as §1
# [3] = Clearance in rat at 1000 mg/kg, iv administered as 0.5 hrs infusion by HPLC-MS method; format: ADME, organism-based; settings: in vivo
# [4] = system: Klebsiella pneumoniae; experiment: Inhibition of Klebsiella pneumoniae KP1004 KPC-2 assessed as meropenem MIC at 4 ug/ml by broth microdilution method; how it was run: as §1
# [5] = molecular target: Beta lactamase TEM-1 (Klebsiella pneumoniae) (UniProt Q7B899); experiment: Inhibition of Klebsiella pneumoniae KP1087 TEM-1 assessed as ertapenem MIC at 4 ug/ml by broth microdilution method; how it was run: as §1
# [6] = system: Klebsiella pneumoniae; experiment: Inhibition of Klebsiella pneumoniae KP1087 SHV-11 assessed as ertapenem MIC at 4 ug/ml by broth microdilution method; how it was run: as §1
# [7] = Inhibition of Escherichia coli recombinant P99 assessed as substrate nitrocefin degradation preincubated for 10 mins followed by substrate addition measured every 10 secs for 10 mins by spectrophotometric analysis
# How it was run: (§2)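 β-Lactamases purified from overexpressing recombinant E. coli. Enzyme preincubated with inhibitor at varying concentrations for 10 min at room temperature in 50 mM Na phosphate pH 7.0, 0.1 mg/mL BSA. Then 50 μM nitrocefin (final) added and cleavage read at 490 nm every 10 s for 10 min. Ki derived by the Waley method.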
# [8] = molecular target: Beta-lactamase (Klebsiella pneumoniae) (UniProt Q93LQ9); experiment: Inhibition of Klebsiella pneumoniae KP1084 KPC-3 assessed as imipenem MIC at 4 ug/ml by broth microdilution method
# [9] = molecular target: Beta-lactamase (Klebsiella pneumoniae) (UniProt Q93LQ9); experiment: Inhibition of Klebsiella pneumoniae KP1083 KPC-3 assessed as biapenem MIC at 4 ug/ml by broth microdilution method; how it was run: as §1
# [10] = system: Klebsiella pneumoniae; experiment: Inhibition of Klebsiella pneumoniae KP1088 SHV-11 assessed as biapenem MIC at 4 ug/ml by broth microdilution method
# How it was run: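 CLSI broth microdilution (M07-A9, 2012) against the clinical K. pneumoniae isolate. Carbapenem MICs were read alone and with 9f held at a fixed 4 μg/mL.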
# [11] = system: Klebsiella pneumoniae; experiment: Inhibition of Klebsiella pneumoniae KP1084 SHV-11 assessed as biapenem MIC at 4 ug/ml by broth microdilution method
# [12] = molecular target: Beta lactamase TEM-1 (Klebsiella pneumoniae) (UniProt Q7B899); experiment: Inhibition of Klebsiella pneumoniae KP1087 TEM-1 assessed as biapenem MIC at 4 ug/ml by broth microdilution method
# How it was run: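 Carbapenem MIC by CLSI broth microdilution (M07-A9), carbapenem titrated with inhibitor held at fixed 4 μg/mL, against clinical serine-carbapenemase-producing strain KP1087 (KPC-2, CTX-M-15, SHV-11, TEM-1; double porin mutant).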
# [13] = system: Klebsiella pneumoniae; experiment: Inhibition of Klebsiella pneumoniae KP1082 KPC-2 assessed as imipenem MIC at 4 ug/ml by broth microdilution method
# [14] = Inhibition of Escherichia coli recombinant TEM-10 assessed as substrate nitrocefin degradation preincubated for 10 mins followed by substrate addition measured every 10 secs for 10 mins by spectrophotometric analysis; how it was run: as §2
# [15] = system: Klebsiella pneumoniae; experiment: Inhibition of Klebsiella pneumoniae KP1087 KPC-2 assessed as imipenem MIC at 4 ug/ml by broth microdilution method
# How it was run: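 CLSI broth microdilution (M07-A9) against clinical K. pneumoniae strain KP1087 (KPC-2, CTX-M-15, SHV-11, TEM-1); carbapenem MIC (μg/mL) read with the inhibitor held at a fixed 4 μg/mL, alongside carbapenem alone.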
# [16] = molecular target: Carbapenem-hydrolyzing beta-lactamase KPC (Klebsiella oxytoca) (UniProt Q848S6); experiment: Inhibition of Klebsiella oxytoca KX1019 KPC-2 assessed as ertapenem MIC at 4 ug/ml by broth microdilution method
# [17] = system: Klebsiella pneumoniae; experiment: Inhibition of Klebsiella pneumoniae KP1004 SHV-11 assessed as imipenem MIC at 4 ug/ml by broth microdilution method; how it was run: as §1
# [18] = system: Klebsiella oxytoca; experiment: Inhibition of Klebsiella oxytoca KX1017 SHV-30 assessed as ertapenem MIC at 4 ug/ml by broth microdilution method
# [19] = molecular target: T2, Class A carbapenemase (Enterobacter cloacae) (UniProt A7WP95); experiment: Inhibition of Enterobacter cloacae ECL1058 KPC-3 assessed as biapenem MIC at 4 ug/ml by broth microdilution method
# T2 sequence (whole entry): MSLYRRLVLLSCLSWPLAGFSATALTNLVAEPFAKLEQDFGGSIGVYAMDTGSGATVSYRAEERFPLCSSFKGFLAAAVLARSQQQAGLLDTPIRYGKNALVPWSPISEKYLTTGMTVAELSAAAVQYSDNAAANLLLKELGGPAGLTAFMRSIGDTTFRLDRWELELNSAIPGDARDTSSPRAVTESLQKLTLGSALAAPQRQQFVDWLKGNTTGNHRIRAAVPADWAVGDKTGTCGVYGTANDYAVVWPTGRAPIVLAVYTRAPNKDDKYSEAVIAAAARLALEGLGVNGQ
# [20] = molecular target: Class A carbapenemase KPC-2 (Escherichia coli) (UniProt A8DS27); experiment: Inhibition of Escherichia coli EC1007 KPC-3 assessed as meropenem MIC at 4 ug/ml by broth microdilution method
# [21] = molecular target: T2, Class A carbapenemase (Enterobacter cloacae); experiment: Inhibition of Enterobacter cloacae ECL1058 KPC-3 assessed as ertapenem MIC at 4 ug/ml by broth microdilution method
# [22] = Clearance in rat at 100 mg/kg, iv administered as 0.5 hrs infusion by HPLC-MS method; format: ADME, organism-based; settings: in vivo
# [23] = system: Klebsiella pneumoniae; experiment: Inhibition of Klebsiella pneumoniae KP1087 CTX-M-15 assessed as biapenem MIC at 4 ug/ml by broth microdilution method
# [24] = molecular target: Beta-lactamase (Enterobacter cloacae) (UniProt P05364); experiment: Inhibition of Enterobacter cloacae ECL1061 AmpC assessed as cefepime MIC at 4 ug/ml by broth microdilution method
# [25] = system: Escherichia coli; experiment: Inhibition of Escherichia coli EC1011 TEM-26 assessed as cefepime MIC at 4 ug/ml by broth microdilution method
# How it was run: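 CLSI broth microdilution (M07-A9) against clinical strains expressing serine β-lactamases.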
# [26] = molecular target: T1, Beta-lactamase SHV-1 (Klebsiella pneumoniae); experiment: Inhibition of Klebsiella pneumoniae KP1082 SHV-1 assessed as biapenem MIC at 4 ug/ml by broth microdilution method; how it was run: as §1
smiles,measurement,setting,value
O=C(O)C[C@@H]1CC[C@H](NC(=O)Cc2cccs2)B(O)O1 [VABORBACTAM],MIC,[1],< 0.06 µg/mL
same,MIC,[2],≤ 0.06 µg/mL
same,clearance,[3],16.2 mL/min/kg
same,MIC,[4],≤ 0.06 µg/mL
same,MIC,[5],2 µg/mL
same,MIC,[6],2 µg/mL
same,Ki,[7],53 nM
same,MIC,[8],0.25 µg/mL
same,MIC,[9],< 0.06 µg/mL
same,MIC,[10],≤ 0.06 µg/mL
same,MIC,[11],0.25 µg/mL
same,MIC,[12],0.25 µg/mL
same,MIC,[13],0.13 µg/mL
same,Ki,[14],110 nM
same,MIC,[15],0.25 µg/mL
same,MIC,[16],0.25 µg/mL
same,MIC,[17],≤ 0.06 µg/mL
same,MIC,[18],0.25 µg/mL
same,MIC,[19],< 0.06 µg/mL
same,MIC,[20],< 0.06 µg/mL
same,MIC,[21],0.25 µg/mL
same,clearance,[22],26.7 mL/min/kg
same,MIC,[23],0.25 µg/mL
same,MIC,[24],2 µg/mL
same,MIC,[25],2 µg/mL
same,MIC,[26],< 0.06 µg/mL
